JMJD2C inh – inhibitors of human GASC-1 (JMJD2C) demethylase; GST-JMJD2C(1-420) H3K9me3 demethylation, DELFIA europium; inhibition, % at 2.35 µM; 330,000 compounds, 0.069% hits;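 active = more than half of a compound's replicate wells show inhibition beyond 50%, single wells judged on their own value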;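 note: signal counts dimethyl H3K9 product captured on neutravidin plate; 0% = median of DMSO wells and 100% = 0.3 times that DMSO median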
Target sequence (Q9H3R0 1-420 limits assumed): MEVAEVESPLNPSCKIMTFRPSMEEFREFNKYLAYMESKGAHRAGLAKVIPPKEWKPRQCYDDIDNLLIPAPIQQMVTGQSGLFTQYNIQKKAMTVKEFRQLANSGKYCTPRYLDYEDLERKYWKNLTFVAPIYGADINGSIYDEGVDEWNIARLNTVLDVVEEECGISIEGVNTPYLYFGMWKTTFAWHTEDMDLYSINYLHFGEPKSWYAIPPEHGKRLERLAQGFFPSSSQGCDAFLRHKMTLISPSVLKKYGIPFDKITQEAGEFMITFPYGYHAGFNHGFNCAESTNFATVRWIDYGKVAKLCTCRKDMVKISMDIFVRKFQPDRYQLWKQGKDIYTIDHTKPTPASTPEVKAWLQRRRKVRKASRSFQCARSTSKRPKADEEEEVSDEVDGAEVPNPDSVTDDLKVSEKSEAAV
SR-BI HDL uptake – blocks mouse SR-BI lipid uptake from DiI-HDL | AID 488896 | ldlA[mSR-BI] CHO cells, DiI-HDL uptake fluorescence, 3 h | 320,000 compounds, 0.96% hits | inhibition, % at 12.5 µM;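 active = mean replicate inhibition of at least 70% and a set share of replicates each scoring 70 or more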;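 note: 0% = median of neutral control wells and 100% = median of positive control wells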
AHR activator – activators of human aryl hydrocarbon receptor; P35869; AHR-responsive luciferase reporter cells, luminescence; activation, % at 5 µM; 320,000 compounds, 2.5% hits; AID 2796; in the data active = activation above about 47%;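 note: 0% = vehicle wells and 100% = reference agonist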
FXN GAA850 act – activators of GAA850 frataxin (FXN) promoter | 360,000 compounds, 0.56% hits | AID 540364 | HEK293 lucGAA850 FXN promoter luciferase reporter, 24 h; percent of 10 µM SAHA response | activation, % at 6 µM;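 active = activation above the average of all compounds screened plus 3 SD, cutoff fixed separately per campaign, cut at about 7.5% in these data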;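 note: 0% = DMSO wells and 100% = 10 µM SAHA wells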
SR-BI DiI-HDL act – enhances SR-BI lipid uptake from DiI-HDL; CHO ldlA[mSR-BI] cells, DiI-HDL uptake fluorescence, 3 h; 100 = double the neutral-control signal; activation, % at 12.5 µM; 320,000 compounds, 0.096% hits;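 active = mean replicate activation of at least 60% and every replicate at or above 60%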;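 note: 0% = median plate neutral-control signal and 100% = twice that signal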
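Assay system: LDL receptor-deficient CHO ldlA cells overexpressing murine SR-BI / Medium: BSA-supplemented, HEPES-buffered Ham's F12, pH 7.4 / Probe or stimulus: DiI-labelled HDL at 10 µg/mL final / Timing: compound with DiI-HDL co-incubation, 3 h at 37 °C / Technique: bottom-read cell fluorescence after medium removal, ex 550/em 595 nm / Measure: HDL uptake via cellular fluorescence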
Numbers without * were called inactive; · = no result shown. In the library only some 3.7% were active in any assay of this set; here they are far more common.

SMILES | JMJD2C inh | SR-BI HDL uptake | AHR activator | FXN GAA850 act | SR-BI DiI-HDL act
N/C(=N\OC(=O)c1cccc(Cl)c1)c1cccnc1 | 1 | -22 | 75* | 4 | 22
CCN(CC)S(=O)(=O)c1ccc(N2CCOCC2)c(NC(=O)c2cc3ccccc3oc2=O)c1 | 3 | -1 | -4 | 1 | 1
Cc1cccc2c(=O)c(C(=O)NCCc3ccccc3)c[nH]c12 | -3 | 10 | 20 | 2 | -10
O=C(NNC(=O)c1cc(Cl)ccc1O)c1cccs1 | -14 | 89* | 14 | 1 | -89
CN(C)CCCN(CCCNC(=O)/C=N/O)Cc1ccccc1 | 0 | -29 | -2 | 3 | 29
COC(=O)C1=C(CS(=O)(=O)c2ccc(OC)cc2)NC(=O)NC1c1ccccc1 (stereo not drawn) | 6 | -18 | 2 | 0 | 18
O=C(NNC1=C(C(=O)C(F)(F)F)CCC1)c1ccccc1O | -10 | 150* | 17 | 1 | -150
CCCCN1c2cc(C)c(O)cc2C(C(=O)OCC)C1C (stereo not drawn) | 1 | · | 48* | · | ·
CC(Nc1nc(-c2cccc(Br)c2)cs1)c1nc2cc(Cl)c(N3CCCCC3)cc2n1CCOCCO (stereo not drawn) | -13 | 75* | 5 | 0 | -75
NS(=O)(=O)c1ccc(NNC(=O)c2ccccc2C(=O)O)cc1 | -25 | -11 | 48* | 2 | 11
COc1cc2c(cc1OC)-c1cc(Nc3ccccc3)nc(=O)n1CC2 | 0 | -4 | -1 | 4 | 4
COc1ccc(C)cc1NC(=O)c1cnc2n(c1=O)CCS2 | -2 | -7 | 24 | 5 | 7
CN(Cc1ccc(Cl)cc1Cl)C(=O)C1CSC2(C)CCC(=O)N12 (stereo not drawn) | · | · | · | -1 | ·
O=C(NNC(=O)C1CCN(S(=O)(=O)c2c(Cl)cccc2Cl)CC1)c1ccccc1O | 15 | 103* | 9 | 2 | -103
COc1cc2c(cc1NCc1ccc3c(c1)OCO3)oc1ccccc12 | -13 | 5 | 16 | 1 | 6
COc1cc2c(cc1OC)-c1cc(N3CCc4ccccc43)nc(=O)n1CC2 | 5 | 49 | 5 | 2 | -49
Cc1cccc(NNC(=S)Nc2ccccc2)c1 | · | · | · | 1 | ·
CCn1c(O)c(/C=C2\C=NN=C2c2ccc(C)cc2)sc1=S | 4 | 16 | -1 | 2 | -16
CC(C)(C)C(=O)Cn1c(=N)n(Cc2ccccc2)c2ccccc21 | -3 | 5 | 1 | 1 | -5
Cc1ccccc1NC(=S)NCc1ccc2[nH]c3c(c2c1)CCCC3 | -3 | 43 | 36 | 0 | -41
CCOc1ccccc1/C=C/c1onc(C)c1S(=O)(=O)N1CCC(C(=O)N(CC)CC)CC1 | -6 | 71* | 4 | -1 | -71
COc1ccc(CC(=O)Nc2cccc(C)n2)cc1OC | 1 | -9 | -3 | 1 | 9
O=C(/C=C/c1ccco1)NC(=S)Nc1ccccn1 | -6 | 18 | 66* | 7 | -18
Cc1ccc(OCC(=O)Nc2nnc(S(=O)(=O)N3CCC(C)CC3)s2)cc1 | · | -9 | 4 | -2 | 9
COc1ccc(-c2cc(C(=O)NC3=NCCS3)c3ccccc3n2)cc1OC | -29 | 70 | 67* | -2 | -70
SMILES | JMJD2C inh | SR-BI HDL uptake | AHR activator | FXN GAA850 act | SR-BI DiI-HDL act
O=C(COC(=O)c1ccco1)NNC(=O)c1ccc(Cl)cc1 | 81* | -6 | -1 | 1 | 6
CC(C)=CCC(C)(C)CNC(=O)NC1CCCCC1 | 10 | 0 | 2 | -2 | 0
COC(=O)CSc1nc(-c2ccccc2)nc2ccc(F)cc12 | 1 | -3 | 35 | -1 | 3
COc1ccc(OC[C@@H](O)CNC(=O)c2cccc3c2C(=O)c2ccc(Cl)cc2S3(=O)=O)cc1 | -3 | 7 | 3 | 1 | -7
CC(=O)N1c2ccccc2Oc2cc3ccccc3cc21 | 2 | 31 | 65* | 5 | -31
Cc1ccccc1OCCn1c(=S)[nH]c2ccccc21 | -2 | 13 | 7 | 0 | -13
O=C(N/N=C/c1ccc2c(c1)OCO2)c1cc(-c2ccccc2)nc2ccccc12 | 6 | 0 | 51* | 1 | 0
C=CCc1c(C)nc(C)nc1N/N=C/c1ccc([N+](=O)[O-])cc1 | 1 | 21 | 78* | -2 | -21
Cc1ccccc1-n1c(SCC(=O)Nc2ccccc2Cl)nc2n[nH]c(C)c2c1=N | 1 | -13 | 62* | 2 | 13
O=C(Nc1c(F)cccc1F)c1ccc2c(c1)CCN2S(=O)(=O)c1ccccc1 | 8 | 39 | -1 | 3 | -39
COCCNC(=O)c1ccc(NC(=O)C2(c3ccccc3)CCCC2)cc1 | 2 | 5 | 2 | 2 | -5
COc1ccccc1C(=O)Nc1ccccc1SC(=O)c1ccccc1OC | -8 | -16 | 53* | -3 | 16
Cc1cc(Nc2cccc(Cl)c2)nc(N2CCOCC2)n1 | -7 | 22 | 52* | 1 | -22
Cc1cc(C(F)(F)F)nc(Nc2nc(C)c3ccccc3n2)n1 | 0 | 2 | 58* | -2 | -2
COc1cccc(/C=N/NC(=O)c2nc(-c3ccccc3)cc(-c3ccccc3)n2)c1O | 95 | 106* | 42 | -2 | -106
O=C1c2ccccc2C(=O)N1CC(O)CNc1ccc(Br)cc1 (stereo not drawn) | -7 | -18 | -1 | -3 | 18
Clc1cccc(Cl)c1CSc1cc2c(nn1)-c1ccccc1CC2 | 12 | 44 | 1 | 3 | -44
CCC(=O)Nc1nc(-c2cc([N+](=O)[O-])cs2)cs1 | -4 | 24 | -5 | -1 | -24
O=C(CSc1n[nH]c(-c2cccs2)n1)N1CCN(S(=O)(=O)c2ccc3ccccc3c2)CC1 | 11 | · | 13 | -2 | ·
Clc1ccc2[nH]c3c(c2c1)CCc1cn[nH]c1-3 | -2 | 22 | 96* | -2 | -22
CC(=O)Nc1ccc2ccccc2c1 | -12 | 8 | 3 | 3 | -8
CCCNC(=O)c1c[nH]c2ccc(S(=O)(=O)N(C)c3ccc(OCC)cc3)cc2c1=O | 14 | · | 54* | · | ·
O=C(N/N=C/c1c[nH]c2ccccc12)c1sc2ccccc2c1Cl | 5 | -6 | 50* | 1 | 6
O=C(Nc1cccnc1)c1ccccc1O | 10 | · | 54* | 1 | ·
CCOc1ncccc1C(=O)Nc1cccc(-c2nc3cccnc3s2)c1 | -5 | 18 | 50* | 3 | -18
O=C(Nc1ccccc1C(=O)Nc1ccc(F)cc1)c1ccco1 | -12 | 75* | 172* | 0 | -75
